Sampled rows, rich in hits. Any-hit rate of the full collection: about 2%.
Rpn11 block = Rpn11 (human) deubiquitinase inhibition. O00487. human 26S proteasome, Ub4-pepOG fluorescence polarization; 20S core pre-blocked with epoxomicin. inhibition, % at 20 µM. hit rate 0.59% among 360,000. AID 588493;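 active means inhibition at 20 µM, scaled to each plate's controls, above about 33%, limit read from the data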
Target sequence (O00487 whole entry, looked up): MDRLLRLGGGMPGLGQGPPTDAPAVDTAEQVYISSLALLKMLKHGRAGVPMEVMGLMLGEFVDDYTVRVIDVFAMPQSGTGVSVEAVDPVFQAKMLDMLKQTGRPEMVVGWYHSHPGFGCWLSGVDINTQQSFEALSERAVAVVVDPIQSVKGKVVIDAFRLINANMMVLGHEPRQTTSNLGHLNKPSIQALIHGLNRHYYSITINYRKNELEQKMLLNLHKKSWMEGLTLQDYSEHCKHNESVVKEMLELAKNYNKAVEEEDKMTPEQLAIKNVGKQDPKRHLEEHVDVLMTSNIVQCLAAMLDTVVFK
LMPTP inh = blocks human LMPTP phosphatase | inhibition, % at 20 µM | hit rate 0.22% among 360,000 | AID 651560 | P24666 | recombinant LMPTP-A, OMFP fluorogenic substrate, fluorescence intensity;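 active means compounds that cut the enzyme signal by at least half of the control window in the single-dose screen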
Target sequence (P24666 whole entry, looked up): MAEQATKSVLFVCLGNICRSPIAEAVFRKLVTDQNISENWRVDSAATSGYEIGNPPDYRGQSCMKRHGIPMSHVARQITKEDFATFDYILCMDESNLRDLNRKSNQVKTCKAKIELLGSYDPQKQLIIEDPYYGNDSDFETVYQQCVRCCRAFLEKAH
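Buffer or medium: Bis-Tris pH 6.0, DTT, detergent; Assay system: LMPTP-A enzyme; Quantity: 0.625 nM enzyme; Detection: endpoint fluorescence intensity; Times: 50 min dark incubation at room temperature; Controls: substrate-only low control, DMSO enzyme-plus-substrate high control; Doses: single 20 µM dose; Read-out: percent inhibition versus substrate-only and uninhibited controls; Reagent: 400 µM OMFP.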
Scp1 inh = blocks human Scp-1 phosphatase activity. Q9GZU7. Recombinant Scp1, phosphopeptide, malachite green phosphate absorbance. inhibition, % at 20 µM. hit rate 0.88% among 340,000. AID 493091;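 active means inhibition above about 50% at 20 µM, limit read from the data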
Target sequence (Q9GZU7 76-261 limits assumed): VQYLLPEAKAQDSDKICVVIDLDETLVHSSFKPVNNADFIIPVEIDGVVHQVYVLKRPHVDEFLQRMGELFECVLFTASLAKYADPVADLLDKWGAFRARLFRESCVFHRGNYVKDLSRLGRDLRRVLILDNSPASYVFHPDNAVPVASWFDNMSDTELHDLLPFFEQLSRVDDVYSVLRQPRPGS
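Test system: SCP-1 catalytic domain; Buffer or medium: Acidic Tris acetate buffer with magnesium and detergent; Also added: Phosphorylated 17-residue peptide substrate; Compound: single 20 µM dose, 1% DMSO; Schedule: enzyme reaction 45 min at room temperature, colour 5 min, stabilisation 30 min; Signal: Phosphate-binding colour reagent, absorbance read at 630 nm.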
STEP inh = inhibitors of human striatal-enriched phosphatase STEP; P54829; recombinant STEP, OMFP fluorogenic substrate, fluorescence; inhibition, % at 20 µM; hit rate 0.25% among 360,000; AID 588621;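 active means inhibition at 20 µM, scaled per plate between control wells, above about 37%, limit read from the data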
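Test system: STEP tyrosine phosphatase / Reagent: OMFP at 25 µM / Doses: 20 µM, 1% DMSO / Read-out: percent inhibition scaled to no-enzyme and uninhibited-enzyme controls, plate-pattern corrected / Detection: FITC-channel fluorescence of OMFP product / Medium: Bis-Tris buffer pH 6.0, 2.5 mM DTT, 0.005% Tween 20 / Schedule: 20 min at room temperature, dark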
DNMT1 inh = DNMT1 (human) enzyme inhibition; P26358; hit rate 0.83% among 360,000; DNMT1 molecular beacon, Hinp1I cleavage, fluorescence; inhibition (reported as % activation of signal), % at 10 µM; AID 588458; in the data active means inhibition above about 50%
Scp1 confirm = confirmation of human Scp-1 phosphatase inhibitors | shares compounds with Scp1 inh | recombinant SCP-1 catalytic domain, phosphate release, malachite green absorbance | inhibition, % at 20 µM | hit rate 61% among 2,500 | AID 540281;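 active means inhibition of at least 30% at 20 µM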
Scp-1 MG ctr = colorimetric interference in Scp-1 counter-screen; shares compounds with Scp1 inh; Colorimetric interference counterscreen, malachite green absorbance 630 nm; apparent inhibition (interference), % at 20 µM; 2,500 tested, under 10 active; AID 540313;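 active means inhibition of at least 30% at 20 µM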;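 further: compounds added after enzyme reaction finished so only phosphate colour detection is probed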
Scp-1 Tm shift = binds human Scp-1, shifting its melting temperature; shares compounds with Scp1 inh; Recombinant SCP1, Sypro Orange thermal shift Tm; thermal shift relative to vanadate control, % at 40 µM; hit rate 25% among 1,500; AID 540329;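 active means substances whose mean melting-temperature shift, as a percentage of the reference inhibitor's shift, reaches about 5.3%, limit read from the data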
DNMT1 confirm = DNMT1 inhibition confirmation, single concentration; shares compounds with DNMT1 inh; DNMT1 molecular beacon HinP1I cleavage, fluorescence; inhibition, % at 10 µM; hit rate 8% among 2,300;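 active means average inhibition of at least 30% in the single-concentration confirmation test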
Beacon interf = shows spectral interference in the DNMT1 beacon assay; shares compounds with DNMT1 inh; hit rate 1% among 2,300; activation (fluorescence interference), % at 10 µM; DNMT1 molecular beacon spectral interference counterscreen, fluorescence 485/520;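 active means activation of at least 30% at 10 µM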;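 further: DNMT1 catalytic domain with a HinP1I cleavage step and a FAM/dabcyl DNA beacon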
Rpn11 confirm = Rpn11 inhibition confirmation, single concentration; shares compounds with Rpn11 block; hit rate 29% among 1,900; purified human 26S proteasome, Ub4-pepOG fluorescence polarization; proteasome pretreated with epoxomicin; inhibition, % at 20 µM
MMP-2 inh = MMP-2 (human) inhibition counter-screen | shares compounds with Rpn11 block | recombinant MMP-2, FRET peptide cleavage fluorescence | inhibition, % at 20 µM | hit rate 4% among 1,900 | AID 602330;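 further: human MMP-2 activated beforehand with APMA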
Thrombin FP = thrombin (bovine) inhibition counter-screen; bovine thrombin cleavage of Ub4-pepOG, fluorescence polarization; inhibition, % at 20 µM; hit rate 13% among 1,900; AID 602333; shares compounds with Rpn11 block;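 active means mean inhibition at least 40% at 20 µM, or signal 3 deviations below plate average, so some actives read negative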
A number is an active result; - = inactive; . = no result given; + = active, no number. Unless noted, no stated cut-off is given here; in the data, active means inhibition above about 40%; inactive means the rest.

SMILES	Rpn11 block	LMPTP inh	Scp1 inh	STEP inh	DNMT1 inh	Scp1 confirm	Scp-1 MG ctr	Scp-1 Tm shift	DNMT1 confirm	Beacon interf	Rpn11 confirm	MMP-2 inh	Thrombin FP
Cc1ccc(/C=c2\sc3nc(-c4ccccc4Br)nn3c2=O)o1	43	-	92	-	104	61	-	9.2	-	-	-	-	-
O=C1NC(=S)SC1=Cc1cc(Br)ccc1O	48.5	-	67.2	-	-	-	-	.	.	.	-	-	-
Cc1ccc(C(=O)O)cc1-c1ccc(C=C2C(=O)c3ccccc3C2=O)o1	99.3	-	79.3	41.8	72.5	46.9	-	12.1	-	-	-	-	-
COCCCn1c(=O)/c(=C\c2ccc(OC(F)F)c(OC)c2)s/c1=C(/C#N)C(N)=O	.	-	-	-	-	.	.	.	.	.	.	.	.
CC1CCC2(CC1)NC(=O)N(CC(=O)Nc1sc3c(c1C(N)=O)CCC3)C2=O (stereo unspecified)	64.7	-	85.9	-	70.2	65.4	-	12.2	-	-	-	-	-
O=C(/C=C/c1ccc(Cl)c([N+](=O)[O-])c1)Nc1ccc(N2CCCC2)cc1	-	-	88	-	88	77	-	6.0	-	-	.	.	.
COCCNC(=O)C1CCCN(C(=O)c2cc(-c3cccs3)oc2C)CC1 (stereo unspecified)	-	-	.	-	-	.	.	.	.	.	.	.	.
Cc1ccc(NC(=O)CCc2nc3sc4c(c3c(=O)[nH]2)CCCC4)nc1	48.9	-	61.6	-	50.3	66.0	-	9.0	-	-	78.0	-	-
COc1cc(Cl)c(C)cc1NC(=O)COC(=O)C1CC1C (stereo unspecified)	-	-	-	-	-	.	.	.	.	.	.	.	.
O=C(COC(=O)Cc1ccccc1[N+](=O)[O-])NNC(=O)c1ccc([N+](=O)[O-])cc1	-	-	-	-	-	.	.	.	.	.	.	.	.
Cc1ccc(CNC(=O)CCS(=O)(=O)c2ccc(Br)cc2)cc1	-	-	84	-	89	76	-	-	-	-	.	.	.
CC(C)(C)c1ccc(C(=O)N/C(=C\c2ccco2)C(=O)O)cc1	-	-	-	-	-	.	.	.	.	.	.	.	.
COC(=O)Cn1c(=NC(=O)c2nc3ccccc3s2)sc2cc(S(N)(=O)=O)ccc21	47	-	64	-	-	52	-	-	.	.	-	-	-
O=C(Nc1ccc2nn(-c3ccccc3)nc2c1)c1ccc(Br)o1	44.9	-	92.7	-	76.0	90.2	-	-	.	.	-	-	-
O=C(NCCCO)C(=O)Nc1cc2c3c(c1)CCC(=O)N3CCC2	-	-	-	-	-	.	.	.	.	.	.	.	.
O=C(NCCCn1ccnc1)c1sc2cc([N+](=O)[O-])ccc2c1Cl	-	-	.	-	-	.	.	.	.	.	.	.	.
CCOC(=O)c1ccc(/C=C2/C=C(c3ccccc3)N(c3ccc(Cl)c(C(=O)O)c3)C2=O)cc1	68	-	52	-	-	72	-	-	.	.	156	-	152
CCOc1ccc(C(=O)N/N=C/c2cc(Cl)ccc2[N+](=O)[O-])cc1	58.7	-	102.7	-	-	48.1	-	-	.	.	41.4	-	-
CCOC(=O)C1(C)C(=O)CC2c3nc4ccccc4cc3CN2C1=O (stereo unspecified)	-	-	.	-	-	.	.	.	.	.	.	.	.
Cc1sc(NC(=O)CSc2nnc(-c3ccccc3)o2)c(C#N)c1C	-	-	-	-	-	.	.	.	.	.	.	.	.
CC(C)S(=O)(=O)C1=NSC2=NC(=O)/C(=C\c3ccc(-c4cccc(C(=O)O)c4)o3)C(=N)N21	69	-	65	-	-	68	-	-	.	.	-	-	-
CC(C)C[C@@H](CN1CCC[C@H]1CN1C(=O)C(=O)NC[C@@H]1Cc1ccccc1)N1C[C@H](Cc2ccccc2)N(CC2CCCCCC2)C(=O)C1=O	.	-	.	.	.	.	.	.	.	.	.	.	.
O=C(Nc1nc2ccsc2c(=O)s1)c1ccc(F)cc1	42.7	64.8	95.7	97.6	-	51.0	-	-	.	.	-	-	-
O=C(OCc1cc(=O)n2c(n1)sc1ccccc12)c1ccc(O)cc1O	-	-	78.1	-	69.8	60.1	-	-	-	-	.	.	.
O=C(CCNS(=O)(=O)c1cccc(Cl)c1)OCC(=O)N1CCN(C(=O)c2ccco2)CC1	-	-	-	-	-	.	.	.	.	.	.	.	.
SMILES	Rpn11 block	LMPTP inh	Scp1 inh	STEP inh	DNMT1 inh	Scp1 confirm	Scp-1 MG ctr	Scp-1 Tm shift	DNMT1 confirm	Beacon interf	Rpn11 confirm	MMP-2 inh	Thrombin FP
COc1cccc(-c2nnc3sc(-c4ccccc4)nn23)c1	-	-	-	-	-	.	.	.	.	.	.	.	.
O=C(CNC(=O)c1ccc(Cl)cc1Cl)OCCCn1c(=O)[nH]c2ccccc21	-	-	-	-	-	.	.	.	.	.	.	.	.
O=C(CNC(=O)c1cccc(OC(F)F)c1)OCc1cc(=O)n2cc(Br)ccc2n1	-	-	61	-	108	58	-	-	-	-	.	.	.
CCC1(c2ccccc2)NC(=O)N(CC(=O)NNC(=O)COc2ccc(Cl)cc2C)C1=O (stereo unspecified)	-	-	-	-	-	-	-	.	.	.	.	.	.
Cc1ccc(O)c(C(=O)c2cnn(C(=O)COc3ccc(Cl)cc3)c2)c1	76.8	-	82.2	-	-	73.0	-	-	.	.	-	-	-
O=C(N/N=C/c1ccc([N+](=O)[O-])o1)C(=O)Nc1ccc(C(=O)O)cc1	-	-	-	-	-	.	.	.	.	.	.	.	.
C#CCOCCOCCOCCNc1nc(N2CCN(C(=O)Cn3cc(CCCN=C(N)N)nn3)CC2)nc(N2CCN(C(=O)[C@H]([C@@H](C)CC)n3cc(CCCCN)nn3)CC2)n1	-	-	-	-	-	.	.	.	.	.	.	.	.
C[C@@H]1COc2cc(N3CCC[C@@H]3CO)ccc2S(=O)(=O)N1	.	-	.	.	.	.	.	.	.	.	.	.	.
COCC(C)n1c(C)cc(C(=O)COC(=O)c2c(NC(C)=O)sc(C)c2C)c1C (stereo unspecified)	48.9	-	80.1	-	-	42.1	-	-	.	.	-	-	-

Screening data (PubChem BioAssay)
